Reference: ChEMBL document CHEMBL1649070, “Virtual screening identification of nonfolate compounds, including a CNS drug, as antiparasitic agents inhibiting pteridine reductase” (J Med Chem, 2011)
≈ marks a conversion by molar mass, not a printed value. Calls of active or inactive are those of the source. No cut-off for these calls is given here.

target: T1, Pteridine reductase 1 (Leishmania major) (UniProt Q01782); assay: not given; conditions: at 500 µM
T1 sequence (whole entry): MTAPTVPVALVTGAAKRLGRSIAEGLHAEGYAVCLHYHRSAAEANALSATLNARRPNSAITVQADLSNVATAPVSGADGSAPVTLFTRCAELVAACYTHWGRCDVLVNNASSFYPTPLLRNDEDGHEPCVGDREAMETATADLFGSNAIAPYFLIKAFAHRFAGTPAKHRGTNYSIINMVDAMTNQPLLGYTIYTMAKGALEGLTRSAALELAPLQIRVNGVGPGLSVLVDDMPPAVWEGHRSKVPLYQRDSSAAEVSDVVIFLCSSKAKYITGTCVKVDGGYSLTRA

SMILES | inhibition
Cc1ccc(C(=N)N)cc1 | inactive
COc1ccc2c(c1)c(C=O)cn2C | inactive
O=C(CO)c1ccc(Cl)cc1 | inactive
Cc1ccc(C=O)cc1F | inactive
CC(=O)c1ccc(C#N)s1 | inactive
CCn1nc(C)cc1N | inactive
N#C/C=C(/N)N1CCCC1 | inactive
O=c1[nH]c2c(Cl)cccc2s1 | inactive
CC(=O)c1cccc(O)c1 | inactive
CCOc1ccc(CO)cc1 | inactive
Cn1cc(C(=O)O)c2ccccc21 | inactive
Fc1cccc(-n2ccnc2)c1 | inactive
O=Cc1ccc2c(c1)CCO2 | inactive
C#CCn1cc(C(=O)O)c(=O)c2cc(F)c(Cl)cc21 | inactive
Cc1cccc2cc[nH]c12 | inactive
NCCc1ccc(N)cc1 | inactive

SMILES | inhibition
Nc1ccc(F)c(F)c1N | inactive
O=Cc1ccc(O)cc1F | inactive
O=C(O)CCNC(=O)c1ccc([N+](=O)[O-])cc1 | inactive
CN(C)c1ccc(C=O)cc1C#N | inactive
Clc1cccc(-n2ccnc2)c1 | inactive
C/C(=N\N)c1ccc(C)cc1 | inactive
O=C1Cc2ccc(F)cc2N1 | inactive
CN(C)C1=C2C=CC=C2C(=O)C1 | inactive
COc1ccc(N2CCCC2=O)cc1 | inactive
NNc1cccc(F)n1 | inactive
OCc1ccc2[nH]ccc2c1 | inactive
NC(=O)C1=C2CCCc3cccc(c32)C1=O | inactive
Cc1nnsc1SC(C)C | inactive
C=CCc1cc(OC)c(O)cc1C=O | inactive
COc1ccc(C(C)=O)cc1CCl | inactive
CN1CCOc2cc(C=O)ccc21 | inactive

Now from value to molecule:

inhibition | SMILES
inactive | CC(=O)n1cc(C=O)c2ccccc21
inactive | O=C1CCCN1c1ccccc1
inactive | Nc1ccc(F)c(N)c1
inactive | Nc1ccc(Cl)cc1C=O
inactive | Cc1cc(=O)n(C)c2ccccc12
inactive | c1ccc2cnncc2c1
inactive | Cc1cccc(-c2nnn[nH]2)c1
inactive | Nc1nc(-c2ccc(Cl)cc2)cs1
inactive | O=C(O)c1ccc2cc[nH]c2c1
inactive | Nc1cc(F)ccc1O
inactive | Nc1cccc2c1C(=O)c1ccccc1-2
inactive | Nc1cc(-c2ccccc2)n[nH]1
inactive | Nc1cc(O)c2ccccc2n1
inactive | Nc1ccnc2ccccc12

test system: not listed separately; assay: Cytotoxicity against human MRC5 cells after 72 hrs by Alamar blue assay; type: cell-based; conditions: read-out: ED50

SMILES | CC50 at 72 h [µg/mL]
Nc1nnc(CCC(=O)c2cccs2)s1 | 34.4 (≈ 144 µM)
Nc1nnc(-c2ccc3nn[nH]c3c2)s1 | 51.5 (≈ 236 µM)
CCc1nc(N)nc(N)c1-c1ccc(Cl)cc1 [PYRIMETHAMINE] | 16.2 (≈ 65.3 µM)
Nc1nnc(-c2cc(=O)c3ccccc3o2)s1 | 43 (≈ 175 µM)

target: T2, Dihydrofolate reductase (Homo sapiens) (UniProt P00374); assay: Inhibition of human DHFR at 100 uM; conditions: not given
T2 sequence (whole entry): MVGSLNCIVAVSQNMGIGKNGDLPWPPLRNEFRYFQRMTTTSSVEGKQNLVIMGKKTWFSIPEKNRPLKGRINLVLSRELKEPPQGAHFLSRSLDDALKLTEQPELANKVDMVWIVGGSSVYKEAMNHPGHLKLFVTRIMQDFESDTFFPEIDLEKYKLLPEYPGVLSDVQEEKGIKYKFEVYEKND
Method in brief: (§1)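 NADPH oxidation followed at 340 nm. Compounds in DMSO, screened at a single concentration between 25 μM and 1 mM. Measurements run in triplicate.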

inhibition | SMILES
inactive | Cn1ncc2cc(N)ccc21

test system: Leishmania mexicana; assay: Antileishmanial activity against Leishmania mexicana MHOM/BZ/84/BEL46 assessed as growth at 50 ug/ml by Alamar blue assay; type: functional; conditions: not given
Method in brief: (§2)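 Promastigotes grown in SDM-79, pH 7.3, with 15% heat-inactivated FCS at 28 C in 5% CO2, then seeded at 1 × 10^6 parasites/mL. Each compound tested alone at 50 μg/mL in duplicate as a control for the combination experiments; DMSO below 1% final. After 72 h at 28 C, Alamar Blue added for 4 h; fluorescence read at ex 530 / em 590 nm. Growth expressed as percentage of untreated cultures.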

SMILES | growth, % of control at 50 µg/mL [%]
Nc1nnc(-c2ccc3[nH]nnc3c2)s1 | 112
Nc1nnc(CCC(=O)c2cccs2)s1 | 96.9
CCc1nc(N)nc(N)c1-c1ccc(Cl)cc1 [PYRIMETHAMINE] | 102
Nc1nnc(-c2cc(=O)c3ccccc3o2)s1 | 132

target: T2, Dihydrofolate reductase (Homo sapiens); assay: Inhibition of human DHFR at 50 uM; conditions: not given
Method in brief: as §1

SMILES | inhibition
O=C(c1ccc(O)cc1)c1ccc(F)cc1 | inactive
O=C(CN1C(=O)c2ccccc2C1=O)Nc1nnc(CN2C(=O)c3ccccc3C2=O)s1 | inactive

Continued, values first:

inhibition | SMILES
inactive | Nc1nnc(-c2ccc3[nH]nnc3c2)s1
inactive | Nc1nnc(CCC(=O)c2ccc(Cl)cc2)s1
inactive | Nc1nnc(-c2cc(=O)c3ccccc3o2)s1

test system: Leishmania major; assay: Antileishmanial activity against Leishmania major MHOM/SU/73/5-ASKH assessed as growth at 50 ug/ml by Alamar blue assay; type: functional; conditions: not given
Method in brief: as §2

SMILES | growth, % of control at 50 µg/mL [%]
Nc1nnc(-c2ccc3[nH]nnc3c2)s1 | 83.5
Nc1nnc(CCC(=O)c2cccs2)s1 | 85.1
CCc1nc(N)nc(N)c1-c1ccc(Cl)cc1 [PYRIMETHAMINE] | 68
Nc1nnc(-c2cc(=O)c3ccccc3o2)s1 | 76

test system: not listed separately; assay: Solubility of the compound at pH 7.4; type: physicochemical; conditions: buffer

solubility [µM] | SMILES
1300 (≈ 338 µg/mL) | Nc1nnc(CN2C(=O)c3ccccc3C2=O)s1
3700 (≈ 767 µg/mL) | Nc1nnc([C@@H](O)c2ccccc2)s1
400 (≈ 82.1 µg/mL) | Cc1cc(C)cc(-c2nnc(N)s2)c1
22000 (≈ 3460 µg/mL) | CCC(C)c1nnc(N)s1 (stereo not given)
390 (≈ 78.9 µg/mL) | N#Cc1ccc(-c2nnc(N)s2)cc1
2000 (≈ 354 µg/mL) | Nc1nnc(-c2ccccc2)s1
420 (≈ 86.2 µg/mL) | Cc1ccc(-c2nnc(N)s2)cc1C
1300 (≈ 267 µg/mL) | Nc1nnc(CCc2ccccc2)s1
1200 (≈ 287 µg/mL) | Nc1nnc(CCC(=O)c2cccs2)s1
19 (≈ 7.17 µg/mL) | Nc1nnc(-c2cccc(NS(=O)(=O)c3ccc([N+](=O)[O-])cc3)c2)s1
87000 (≈ 18600 µg/mL) | Nc1nnc(CC2NC(=O)NC2=O)s1 (stereo not given)
13000 (≈ 2320 µg/mL) | Nc1nnc(-c2ccncc2)s1
210 (≈ 56.2 µg/mL) | Nc1nnc(CCC(=O)c2ccc(Cl)cc2)s1
24 (≈ 9.06 µg/mL) | Nc1nnc(-c2cccc(NS(=O)(=O)c3cccc([N+](=O)[O-])c3)c2)s1
530 (≈ 118 µg/mL) | Nc1nnc(-c2cccc([N+](=O)[O-])c2)s1
210000 (≈ 24200 µg/mL) | Cc1nnc(N)s1
2500 (≈ 546 µg/mL) | Nc1nnc(-c2ccc3nn[nH]c3c2)s1
780 (≈ 193 µg/mL) | Nc1nnc(CCCC(=O)c2ccccc2)s1
42000 (≈ 6870 µg/mL) | Nc1nnc(CCCl)s1
240 (≈ 61.4 µg/mL) | Nc1nnc(CCOc2ccc(Cl)cc2)s1
13000 (≈ 2170 µg/mL) | Nc1nnc(-c2ccco2)s1
440 (≈ 97.4 µg/mL) | CCOc1ccc(-c2nnc(N)s2)cc1
730 (≈ 179 µg/mL) | Nc1nnc(-c2cc(=O)c3ccccc3o2)s1

SMILES | solubility [µM]
NCCc1ccc(-c2nnc(N)s2)cc1 | 210000 (≈ 46300 µg/mL)

target: T1, Pteridine reductase 1 (Leishmania major); assay: Inhibition of Leishmania major PTR1 at 5 uM; conditions: not given
Method in brief: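 Compounds dissolved in DMSO and screened at a single 5 μM concentration; DMSO kept below 1%. Measurements run in triplicate.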

SMILES | inhibition
O=C(CN1C(=O)c2ccccc2C1=O)Nc1nnc(CN2C(=O)c3ccccc3C2=O)s1 | inactive
NCCc1ccc(-c2nnc(N)s2)cc1 | inactive

Second part, the molecule after the results:

inhibition | SMILES
inactive | Nc1nnc(CN2C(=O)c3ccccc3C2=O)s1
inactive | Nc1nnc([C@@H](O)c2ccccc2)s1
inactive | Nc1nnc(-c2ccc3[nH]nnc3c2)s1
inactive | Cc1ccc(C(=O)Nc2nnc(-c3ccc(C)c(C)c3)s2)cc1C
inactive | Cc1cc(C)cc(-c2nnc(N)s2)c1
inactive | CCC(C)c1nnc(N)s1 (stereo not given)
inactive | N#Cc1ccc(-c2nnc(N)s2)cc1
inactive | O=C(Nc1nnc(-c2ccncc2)s1)c1ccncc1
inactive | Nc1nnc(-c2ccccc2)s1
inactive | Cc1ccc(-c2nnc(N)s2)cc1C
inactive | Nc1nnc(CCc2ccccc2)s1
inactive | Nc1nnc(CCC(=O)c2cccs2)s1
inactive | Nc1nnc(-c2cccc(NS(=O)(=O)c3ccc([N+](=O)[O-])cc3)c2)s1
inactive | Nc1nnc(CC2NC(=O)NC2=O)s1 (stereo not given)
inactive | Nc1nnc(-c2ccncc2)s1
inactive | Nc1nnc(CCC(=O)c2ccc(Cl)cc2)s1
inactive | Nc1nnc(-c2cccc(NS(=O)(=O)c3cccc([N+](=O)[O-])c3)c2)s1
inactive | Nc1nnc(-c2cccc([N+](=O)[O-])c2)s1
inactive | Cc1nnc(N)s1
inactive | Nc1nnc(CCCC(=O)c2ccccc2)s1
inactive | Nc1nnc(CCOc2ccc(Cl)cc2)s1
inactive | Nc1nnc(-c2ccco2)s1
inactive | CCOc1ccc(-c2nnc(N)s2)cc1
inactive | Nc1nnc(-c2cc(=O)c3ccccc3o2)s1

test system: not listed separately; assay: Lipophilicity, log D of the compound in octanol buffer at pH 7.4; type: physicochemical; conditions: not given

logD | SMILES
0.22 | Nc1nnc(CN2C(=O)c3ccccc3C2=O)s1
1 | Nc1nnc([C@@H](O)c2ccccc2)s1
2.95 | Cc1cc(C)cc(-c2nnc(N)s2)c1
1.25 | CCC(C)c1nnc(N)s1 (stereo not given)
1.68 | N#Cc1ccc(-c2nnc(N)s2)cc1
2.03 | Nc1nnc(-c2ccccc2)s1
2.95 | Cc1ccc(-c2nnc(N)s2)cc1C
2.03 | Nc1nnc(CCc2ccccc2)s1
1.11 | Nc1nnc(CCC(=O)c2cccs2)s1
2.43 | Nc1nnc(-c2cccc(NS(=O)(=O)c3ccc([N+](=O)[O-])cc3)c2)s1
-1.74 | Nc1nnc(CC2NC(=O)NC2=O)s1 (stereo not given)
0.77 | Nc1nnc(-c2ccncc2)s1
2.2 | Nc1nnc(CCC(=O)c2ccc(Cl)cc2)s1
2.36 | Nc1nnc(-c2cccc(NS(=O)(=O)c3cccc([N+](=O)[O-])c3)c2)s1
1.94 | Nc1nnc(-c2cccc([N+](=O)[O-])c2)s1
-0.16 | Cc1nnc(N)s1
0.38 | Nc1nnc(-c2ccc3nn[nH]c3c2)s1
1.76 | Nc1nnc(CCCC(=O)c2ccccc2)s1
0.44 | Nc1nnc(CCCl)s1
2.44 | Nc1nnc(CCOc2ccc(Cl)cc2)s1
0.82 | Nc1nnc(-c2ccco2)s1
2.73 | CCOc1ccc(-c2nnc(N)s2)cc1
1.4 | Nc1nnc(-c2cc(=O)c3ccccc3o2)s1

SMILES | logD
NCCc1ccc(-c2nnc(N)s2)cc1 | -0.69

test system: Leishmania major; assay: Antileishmanial activity against Leishmania major MHOM/SU/73/5-ASKH assessed as growth at 50 ug/ml by Alamar blue assay in presence of pyrimethamine; 5-(4-chlorophenyl)-6-ethylpyrimidine-2,4-diamine DHFR inhibitor; values are per cent of control; conditions: not given

SMILES | growth, % of control at 50 µg/mL [%]
Nc1nnc(-c2ccc3[nH]nnc3c2)s1 | 40.9
Nc1nnc(CCC(=O)c2cccs2)s1 | 17.5
Nc1nnc(-c2cc(=O)c3ccccc3o2)s1 | 14.6

target: Bifunctional dihydrofolate reductase-thymidylate synthase (Leishmania major) (UniProt P07382); assay: Inhibition of Leishmania major DHFR at 50 uM; conditions: not given
Method in brief: as §1

Chain of Bifunctional dihydrofolate reductase-thymidylate synthase (Leishmania major) (P07382 whole entry, looked up): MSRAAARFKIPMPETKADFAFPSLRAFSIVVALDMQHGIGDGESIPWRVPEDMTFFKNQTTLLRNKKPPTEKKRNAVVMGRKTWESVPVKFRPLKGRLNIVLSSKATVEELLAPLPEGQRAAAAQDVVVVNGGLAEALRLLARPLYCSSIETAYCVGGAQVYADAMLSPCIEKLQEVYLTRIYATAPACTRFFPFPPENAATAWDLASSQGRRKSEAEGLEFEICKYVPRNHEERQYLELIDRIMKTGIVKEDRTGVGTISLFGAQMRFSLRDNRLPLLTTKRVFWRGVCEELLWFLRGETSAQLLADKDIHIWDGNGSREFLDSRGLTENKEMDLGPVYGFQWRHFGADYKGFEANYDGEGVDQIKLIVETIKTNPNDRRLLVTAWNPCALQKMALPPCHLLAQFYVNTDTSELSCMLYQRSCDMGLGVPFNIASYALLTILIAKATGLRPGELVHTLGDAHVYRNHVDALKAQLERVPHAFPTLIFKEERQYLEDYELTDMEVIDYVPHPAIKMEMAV

SMILES | inhibition
O=C(c1ccc(O)cc1)c1ccc(F)cc1 | inactive
O=C(CN1C(=O)c2ccccc2C1=O)Nc1nnc(CN2C(=O)c3ccccc3C2=O)s1 | inactive

Now from value to molecule:

inhibition | SMILES
inactive | Nc1nnc(-c2ccc3[nH]nnc3c2)s1
inactive | Cn1ncc2cc(N)ccc21
inactive | Nc1nnc(CCC(=O)c2ccc(Cl)cc2)s1

test system: Leishmania mexicana; assay: Antileishmanial activity against Leishmania mexicana MHOM/BZ/84/BEL46 assessed as growth at 50 ug/ml by Alamar blue assay in presence of pyrimethamine; 5-(4-chlorophenyl)-6-ethylpyrimidine-2,4-diamine DHFR inhibitor; values are per cent of control; conditions: not given

SMILES | growth, % of control at 50 µg/mL [%]
Nc1nnc(-c2ccc3[nH]nnc3c2)s1 | 18.2
Nc1nnc(CCC(=O)c2cccs2)s1 | 27.3
Nc1nnc(-c2cc(=O)c3ccccc3o2)s1 | 35.1

target: T2, Dihydrofolate reductase (Homo sapiens); assay: Inhibition of human DHFR at 1 mM; conditions: not given
Method in brief: as §1

inhibition | SMILES
inactive | Nc1nncs1
